Source: ChEMBL document CHEMBL4190252, “Synthesis, antitumor activity and CDK1 inhibiton of new thiazole nortopsentin analogues” (Eur J Med Chem, 2017)

Test system: MOLT-4
Test: Growth inhibition of human MOLT4 cells incubated for 48 hrs by sulforhodamine B assay
Type: functional
Conditions: MOLT-4, 48 h
Procedure, shortened: (§1)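 NCI full panel screen: five 10-fold dilutions (10^-4–10^-8 M). GI50 is the molar concentration giving 50% inhibition of net cell growth.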
In the case of COCCn1cc(-c2csc(-c3c[nH]c4ccc(Br)cc34)n2)c2cccnc21, the GI50 is reported as 3.87 µM.

Test system: RPMI-8226
Test: Growth inhibition of human RPMI8226 cells incubated for 48 hrs by sulforhodamine B assay
Type: functional
Conditions: RPMI-8226, 48 h
Procedure, shortened: as §1
COCCn1cc(-c2csc(-c3c[nH]c4ccc(Br)cc34)n2)c2cccnc21 showed a GI50 of 5.14 µM.

Test system: EKVX
Test: Growth inhibition of human EKVX cells incubated for 48 hrs by sulforhodamine B assay
Type: functional
Conditions: not given
Procedure, shortened: as §1
With COCCn1cc(-c2csc(-c3c[nH]c4ccc(Br)cc34)n2)c2cccnc21 the GI50 was 2.05 µM.

Test system: NCI-H322M
Test: Growth inhibition of human NCI-H322M cells incubated for 48 hrs by sulforhodamine B assay
Type: functional
Conditions: not given
Procedure, shortened: as §1
With COCCn1cc(-c2csc(-c3c[nH]c4ccc(Br)cc34)n2)c2cccnc21 the GI50 was 11.8 µM.

Test system: NCI-H460
Test: Growth inhibition of human NCI-H460 cells incubated for 48 hrs by sulforhodamine B assay
Type: functional
Conditions: NCI-H460, 48 h
Procedure, shortened: as §1
With COCCn1cc(-c2csc(-c3c[nH]c4ccc(Br)cc34)n2)c2cccnc21 the GI50 was 3.07 µM.

Test system: SW-620
Test: Growth inhibition of human SW620 cells incubated for 48 hrs by sulforhodamine B assay
Type: functional
Conditions: SW-620, 48 h
Procedure, shortened: (§2)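 NCI full-panel human tumour cell screen. Cells were exposed to five 10-fold dilutions from 10^-4 to 10^-8 M. GI50 is the molar concentration giving 50% inhibition of net cell growth, and a mean graph midpoint was calculated across the panel.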
Molecule COCCn1cc(-c2csc(-c3c[nH]c4ccc(Br)cc34)n2)c2cccnc21 has a GI50 of 3.3 µM.

Test system: SF-539
Test: Growth inhibition of human SF539 cells incubated for 48 hrs by sulforhodamine B assay
Type: functional
Conditions: SF-539, 48 h
Procedure, shortened: as §1
COCCn1cc(-c2csc(-c3c[nH]c4ccc(Br)cc34)n2)c2cccnc21 gave a GI50 of 7.34 µM.

Test system: SNB-75
Test: Growth inhibition of human SNB75 cells incubated for 48 hrs by sulforhodamine B assay
Type: functional
Conditions: SNB-75, 48 h
Procedure, shortened: as §2
In the case of COCCn1cc(-c2csc(-c3c[nH]c4ccc(Br)cc34)n2)c2cccnc21, the GI50 is reported as 4.72 µM.

Test system: M14
Test: Growth inhibition of human M14 cells incubated for 48 hrs by sulforhodamine B assay
Type: functional
Conditions: M14, 48 h
Procedure, shortened: as §1
Work on COCCn1cc(-c2csc(-c3c[nH]c4ccc(Br)cc34)n2)c2cccnc21 yielded a GI50 of 3.27 µM.

Test system: MDA-MB-435
Test: Growth inhibition of human MDA-MB-435 cells incubated for 48 hrs by sulforhodamine B assay
Type: functional
Conditions: MDA-MB-435, 48 h
Procedure, shortened: as §1
With COCCn1cc(-c2csc(-c3c[nH]c4ccc(Br)cc34)n2)c2cccnc21 the GI50 was 4.12 µM.

Test system: SK-MEL-2
Test: Growth inhibition of human SK-MEL-2 cells incubated for 48 hrs by sulforhodamine B assay
Type: functional
Conditions: SK-MEL-2, 48 h
Procedure, shortened: as §2
For COCCn1cc(-c2csc(-c3c[nH]c4ccc(Br)cc34)n2)c2cccnc21, the GI50 was 6.82 µM.

Test system: SK-MEL-28
Test: Growth inhibition of human SK-MEL-28 cells incubated for 48 hrs by sulforhodamine B assay
Type: functional
Conditions: SK-MEL-28, 48 h
Procedure, shortened: as §2
In the case of COCCn1cc(-c2csc(-c3c[nH]c4ccc(Br)cc34)n2)c2cccnc21, the GI50 is reported as 4.79 µM.

Test system: SK-MEL-5
Test: Growth inhibition of human SK-MEL-5 cells incubated for 48 hrs by sulforhodamine B assay
Type: functional
Conditions: SK-MEL-5, 48 h
Procedure, shortened: as §2
In the case of COCCn1cc(-c2csc(-c3c[nH]c4ccc(Br)cc34)n2)c2cccnc21, the GI50 is reported as 3.24 µM.

Test system: OVCAR-3
Test: Growth inhibition of human OVCAR3 cells incubated for 48 hrs by sulforhodamine B assay
Type: functional
Conditions: OVCAR-3, 48 h
Procedure, shortened: as §1
Work on COCCn1cc(-c2csc(-c3c[nH]c4ccc(Br)cc34)n2)c2cccnc21 yielded a GI50 of 3.9 µM.

Test system: OVCAR-4
Test: Growth inhibition of human OVCAR4 cells incubated for 48 hrs by sulforhodamine B assay
Type: functional
Conditions: OVCAR-4, 48 h
Procedure, shortened: as §1
Molecule COCCn1cc(-c2csc(-c3c[nH]c4ccc(Br)cc34)n2)c2cccnc21 has a GI50 of 2.74 µM.

Test system: CAKI-1
Test: Growth inhibition of human Caki1 cells incubated for 48 hrs by sulforhodamine B assay
Type: functional
Conditions: CAKI-1, 48 h
Procedure, shortened: as §1
Molecule COCCn1cc(-c2csc(-c3c[nH]c4ccc(Br)cc34)n2)c2cccnc21 has a GI50 of 5.21 µM.

Test system: RXF 393
Test: Growth inhibition of human RXF393 cells incubated for 48 hrs by sulforhodamine B assay
Type: functional
Conditions: RXF 393, 48 h
Procedure, shortened: as §1
Work on COCCn1cc(-c2csc(-c3c[nH]c4ccc(Br)cc34)n2)c2cccnc21 yielded a GI50 of 3.3 µM.

Test system: UO-31
Test: Growth inhibition of human UO31 cells incubated for 48 hrs by sulforhodamine B assay
Type: functional
Conditions: UO-31, 48 h
Procedure, shortened: as §2
In the case of COCCn1cc(-c2csc(-c3c[nH]c4ccc(Br)cc34)n2)c2cccnc21, the GI50 is reported as 3.1 µM.

Test system: MDA-MB-231
Test: Growth inhibition of human MDA-MB-231 cells incubated for 48 hrs by sulforhodamine B assay
Type: functional
Conditions: MDA-MB-231, 48 h
Procedure, shortened: as §1
For COCCn1cc(-c2csc(-c3c[nH]c4ccc(Br)cc34)n2)c2cccnc21, the GI50 was 2.65 µM.

Test system: T47D
Test: Growth inhibition of human T47D cells incubated for 48 hrs by sulforhodamine B assay
Type: functional
Conditions: not given
Procedure, shortened: as §2
COCCn1cc(-c2csc(-c3c[nH]c4ccc(Br)cc34)n2)c2cccnc21 showed a GI50 of 1.97 µM.

Test system: MCF7
Test: Induction of apoptosis in human MCF7 cells assessed as early apoptotic cells at 2 x 10^-6 M after 72 hrs by Annexin V/propidium iodide double staining-based flow cytometry (reference value: 1%)
Type: functional
Conditions: not given
Procedure, shortened: (§3)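 MCF-7 cells were grown in RPMI with 10% FBS, 2 mM L-glutamine and antibiotics at 37 °C in 5% CO2. They were seeded at 2.0 x 10^5 cells/cm2 in triplicate, left to adhere overnight, then treated for 72 h; DMSO 0.1% served as vehicle. Trypsinised cells at 2.0 x 10^5/mL were stained with annexin V-FITC and PI for 15 min at room temperature in the dark. At least 1.0 x 10^4 cells were gated into viable, early apoptotic, late apoptotic and necrotic quadrants.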
Work on COCCn1cc(-c2csc(-c3c[nH]c4ccc(Br)cc34)n2)c2cccnc21 yielded an Activity of 36.3%.

Test system: MCF7
Test: Induction of apoptosis in human MCF7 cells assessed as late apoptotic cells at 2 x 10^-6 M after 72 hrs by Annexin V/propidium iodide double staining-based flow cytometry (reference value: 0%)
Type: functional
Conditions: not given
Procedure, shortened: as §3
COCCn1cc(-c2csc(-c3c[nH]c4ccc(Br)cc34)n2)c2cccnc21 gave an Activity of 0%.

Test system: MCF7
Test: Induction of apoptosis in human MCF7 cells assessed as necrotic cells at 2 x 10^-6 M after 72 hrs by Annexin V/propidium iodide double staining-based flow cytometry (reference value: 0.1%)
Type: functional
Conditions: not given
Procedure, shortened: as §3
COCCn1cc(-c2csc(-c3c[nH]c4ccc(Br)cc34)n2)c2cccnc21 gave an Activity of 0.1%.

Test system: Caco-2
Test: Cytotoxicity against human Caco2 cells assessed as reduction in cell viability after 72 hrs by MTT assay
Type: cell-based
Conditions: caco-2, 72 h
Procedure, shortened: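 Caco-2 cells grown in RPMI with 10% FBS and L-glutamine, then treated 15 days after confluence, once differentiated into normal intestinal-like cells. Seeded at 2 × 10^4 cells/well and exposed 72 h to 5–100 µM, DMSO 0.1% vehicle. MTT 2 h at 37 °C, formazan in DMSO, absorbance 570 nm. Vehicle control = 100%; LC50 from viability-versus-concentration plot. At least three experiments in triplicate.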
In the case of COCCn1cc(-c2csc(-c3c[nH]c4ccc(Br)cc34)n2)c2cccnc21, the LC50 is reported as 83.3 µM.

Test system: not listed separately
Test: Selectivity index, ratio of LC50 for human Caco2 cells to GI50 for human MCF7 cells
Type: toxicity
Conditions: Caco2 cells (LC50) and MCF7 cells (GI50), read-out: Selectivity Index
Procedure, shortened: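 Caco-2 cells were differentiated to a normal intestinal-like state for 15 days after confluence, seeded at 2 x 10^4 cells/well in RPMI, and treated with 5–100 µM for 72 h. MTT was added for 2 h at 37 °C, formazan was dissolved in DMSO and read at 570 nm. LC50 came from viability-versus-concentration plots, with at least three experiments in triplicate. SI is the Caco-2 LC50 divided by the MCF-7 GI50.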
With COCCn1cc(-c2csc(-c3c[nH]c4ccc(Br)cc34)n2)c2cccnc21 the selectivity ratio was 46.

Test system: Caco-2
Test: Cytotoxicity against human Caco2 cells assessed as reduction in cell survival at 25 to 100 uM after 72 hrs by MTT assay
Type: cell-based
Conditions: caco-2, 72 h
Procedure, shortened: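 Caco-2 cells, differentiated 15 days post-confluence, seeded at 2 x 10^4 cells/well and treated 72 h with 5–100 µM compound. MTT added (5 mg/mL in FBS-free medium), 2 h at 37 °C, formazan dissolved in DMSO, absorbance at 570 nm. Viability relative to vehicle control (100%); LC50 taken from the viability-concentration plot. At least three experiments in triplicate.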
In the case of COCCn1cc(-c2csc(-c3c[nH]c4ccc(Br)cc34)n2)c2cccnc21, the Activity is reported as “Toxic”.
